Experimental data gathered from unrelated publications.
Each line is one published result; the experiments were not run side by side. In brackets after ≈: the same amount, converted by molar mass.

Compound | organism | test | system | setting | endpoint | value
OC(Cn1cncn1)(Cn1cncn1)c1ccc(F)cc1F | Candida tropicalis | microbial growth, broth dilution | – | – | MIC | 8 µg/mL
CO[C@H]1/C=C/O[C@@]2(C)Oc3c(C)c(O)c4c(O)c(c(/C=N/N5CCN(C)CC5)c(O)c4c3C2=O)NC(=O)/C(C)=C\C=C\[C@H](C)[C@H](O)[C@@H](C)[C@@H](O)[C@@H](C)[C@H](OC(C)=O)[C@@H]1C | Mycolicibacterium smegmatis | microbial growth | – | – | MIC90 | 1.52 µM
C[C@@H]1[C@H](O)[C@@H](C)/C=C/C=C/C=C/C=C/C=C/C=C/C=C/[C@H](O[C@@H]2O[C@H](C)[C@@H](O)[C@H](N)[C@@H]2O)C[C@@H]2O[C@](O)(C[C@@H](O)C[C@@H](O)[C@H](O)CC[C@@H](O)C[C@@H](O)CC(=O)O[C@H]1C)C[C@H](O)[C@H]2C(=O)O | Candida tropicalis | microbial growth, broth dilution | CGMCC2 | 48 h | MIC | < 0.25 µM
C[C@@H]1[C@H](O)[C@@H](C)/C=C/C=C/C=C/C=C/C=C/C=C/C=C/[C@H](O[C@@H]2O[C@H](C)[C@@H](O)[C@H](N)[C@@H]2O)C[C@@H]2O[C@](O)(C[C@@H](O)C[C@@H](O)[C@H](O)CC[C@@H](O)C[C@@H](O)CC(=O)O[C@H]1C)C[C@H](O)[C@H]2C(=O)O | Candida tropicalis | microbial growth, broth dilution | ATCC13803 | 48 h | MIC | 32 µg/mL
CC(=O)NC[C@H]1CN(c2ccc(N3CCOCC3)c(F)c2)C(=O)O1 | Streptococcus viridans | microbial growth | – | clinical isolate | MIC90 | 1 µg/mL
CC(=O)ON=C1C=CC(=C(C#N)c2ccccc2)C=C1 | Candida tropicalis | microbial killing, broth dilution | ATCC13803 | 48 h | MFC | 4 µg/mL (≈ 15.1 µM)
CC(=O)N1CCN(c2ccc(OCC3COC(Cn4ccnc4)(c4ccc(Cl)cc4Cl)O3)cc2)CC1 (stereo not shown) | Candida tropicalis | microbial growth, broth dilution | CGMCC2 | 48 h | MIC | 1 µM
C=C[C@]1(C)C[C@@H](OC(=O)CS[C@@H]2C[C@H]3CC[C@@H](C2)N3C)[C@]2(C)[C@H](C)CC[C@]3(CCC(=O)[C@H]32)[C@@H](C)[C@@H]1O | Streptococcus agalactiae | microbial growth | – | clinical isolate | MIC90 | 0.0312 µg/mL
N#CC(=C1C=CC(=NOC(=O)OCc2ccccc2)C=C1)c1ccccc1 | Candida tropicalis | microbial growth, broth dilution | ATCC13803 | 48 h | MIC | 128 µg/mL
NNC(=O)c1ccncc1 | Mycolicibacterium smegmatis | microbial growth | – | – | MIC90 | 17.7 µM
